Converted amounts (≈) assume the structure as drawn.

Experimental findings from ChEMBL document CHEMBL1687909, “Design, synthesis, and biological evaluation of new cinnamic derivatives as antituberculosis agents” (J Med Chem, 2011) are described below.

Assay [1] deals with Mycobacterium tuberculosis. Briefly: Antituberculosis activity against Mycobacterium tuberculosis 1400 harboring KatG mutant gene after 7 days by MTT assay. The class given is functional. The procedure, abridged:
(§1)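 Colorimetric MTT microassay: serial 2-fold dilutions from DMSO stocks in Middlebrook 7H9 broth, bacterial suspension in 7H9 added. After 6 days, MTT (1 mg/mL) added; 1 day later solubilization buffer, OD 570 nm. MIC = lowest concentration inhibiting growth, untreated bacilli as growth control.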

Assay [2] deals with Mycobacterium tuberculosis. Put plainly: Antituberculosis activity against Mycobacterium tuberculosis MYC5165 harboring InhA mutant gene after 7 days by MTT assay. The class given is functional. The procedure, abridged: as §1

`CC(C)=CCOc1ccc(/C=C/C(=O)NNC(=O)c2ccncc2)cc1`: the values for the MIC in assay [1] and in assay [2] were 68 µM (≈ 23.9 µg/mL) and 27 µM (≈ 9.49 µg/mL), respectively.

`CC(C)=CCOc1ccc(/C=C/c2nnc3c4ccccc4cnn23)cc1`: the MIC in assay [1] turned out to be 0.4 µM (≈ 0.143 µg/mL); in assay [2] it was 0.2 µM (≈ 0.0713 µg/mL).

Consider `COc1ccc(/C=C/C(=O)NNC(=O)c2ccncc2)cc1`, for which the MIC turned out to be 320 µM (≈ 95.1 µg/mL) in assay [1] and 16 µM (≈ 4.76 µg/mL) in assay [2].

On to `O=C(O)c1cn(C2CC2)c2cc(N3CCNCC3)c(F)cc2c1=O` [CIPROFLOXACIN], for which the MIC in assay [1] and in assay [2] was 5 µM (≈ 1.66 µg/mL) throughout.

Consider `NNC(=O)c1ccncc1` [ISONIAZID], for which the MIC in assay [1] turned out to be 729 µM (≈ 100 µg/mL); in assay [2] it was 18 µM (≈ 2.47 µg/mL).
